Measured values from ChEMBL document CHEMBL4480390, “Cink4T, a quinazolinone-based dual inhibitor of Cdk4 and tubulin polymerization, identified via ligand-based virtual screening, for efficient anticancer therapy” (Eur J Med Chem, 2019).
Calls of active or inactive are those of the source. The calls are words filed in the database; no cut-off is given here.

Tests used:
CDK2/Cyclin A2 = CDK2/Cyclin A2 (Homo sapiens, UniProt P24941); experiment: Inhibition of human full length N-terminal GST-fused CDK2 (M1 to L298 residues)/human full length Cyclin-A2 (M1 to L432 residues) expressed in Sf9 cells using histone H1 as substrate measured after 1 hr by ADP-glo luminescence assay
[1] = biological target: Cyclin-dependent kinase 1/cyclin B1 (Homo sapiens, UniProt P06493); experiment: Inhibition of recombinant human N-terminal GST/His6-tagged CDK1 (M1 to M297 residues)/CyclinB1 (M1 to V433 residues) expressed in Sf9 insect cells using RBCTF as substrate measured after 1 hr by ADP-glo luminescence assay
Cytochrome P450 1A1 = biological target: T1, Cytochrome P450 1A1 (Homo sapiens, UniProt P04798); experiment: Inhibition of recombinant human CYP1A1 expressed in baker's yeast-derived microsomes using 7-ethoxyresorufin as substrate by fluorescence assay; assay type: ADME
T1 sequence (P04798 whole entry): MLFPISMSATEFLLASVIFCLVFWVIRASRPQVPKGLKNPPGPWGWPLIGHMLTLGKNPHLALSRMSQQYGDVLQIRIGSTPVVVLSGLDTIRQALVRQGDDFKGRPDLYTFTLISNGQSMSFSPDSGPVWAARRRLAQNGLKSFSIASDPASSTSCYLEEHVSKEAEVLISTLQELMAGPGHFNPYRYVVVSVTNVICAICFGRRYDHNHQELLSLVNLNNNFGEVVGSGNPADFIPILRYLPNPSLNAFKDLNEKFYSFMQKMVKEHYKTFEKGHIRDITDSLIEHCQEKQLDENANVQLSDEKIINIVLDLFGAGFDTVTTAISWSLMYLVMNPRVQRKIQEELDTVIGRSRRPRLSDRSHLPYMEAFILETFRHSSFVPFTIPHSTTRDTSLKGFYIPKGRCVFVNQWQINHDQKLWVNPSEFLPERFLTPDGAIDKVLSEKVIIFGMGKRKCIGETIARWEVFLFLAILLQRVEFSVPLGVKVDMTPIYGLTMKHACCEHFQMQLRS

[2] = biological target: Cyclin-dependent kinase 4/cyclin D1 (Homo sapiens) (UniProt P11802+P24385); experiment: Inhibition of CDK4/cyclin D1 in human T47D cells assessed as reduction in phosphorylation of pRb at Ser807/11 residues at 0.75 uM measured after 18 hrs by Western blot analysis; assay type: cell-based
Summary of the method: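 T47D cells left untreated or treated 18 h at 0.75 or 1.5 µM. Western blots probed with phospho-specific pRb antibodies (Ser780, Ser795, Ser807/811) and a total-pRb antibody; HRP-conjugated secondary for detection.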

T47D [3] = experiment: Cell cycle arrest in human T47D cells assessed as accumulation at G0/G1 phase at 0.75 uM treated 18 hrs post serum-starvation measured after 18 hrs in presence of fresh medium containing FBS by propidium iodide staining based flow cytometry (reference value: 60.3%); assay type: functional
T47D [4] = experiment: Cell cycle arrest in human T47D cells assessed as accumulation at G0/G1 phase at 1.5 uM treated 18 hrs post serum-starvation measured after 18 hrs in presence of fresh medium containing FBS by propidium iodide staining based flow cytometry (reference value: 60.3%); assay type: functional
T47D [5] = experiment: Cell cycle arrest in human T47D cells assessed as increase in accumulation at S phase at 1.5 uM treated 18 hrs post serum-starvation measured after 18 hrs in presence of fresh medium containing FBS by propidium iodide staining based flow cytometry relative to control; assay type: functional
Calu-1 = experiment: Cell cycle arrest in human Calu1 cells assessed as accumulation at G0/G1 phase at 1.8 uM treated 18 hrs post serum-starvation measured after 18 hrs in presence of fresh medium containing FBS by propidium iodide staining based flow cytometry (reference value: 69.2%); assay type: functional

IC50 (CDK2/Cyclin A2): > 100 µM | IC50 [1]: > 50 µM | IC50 (Cytochrome P450 1A1): > 5 µM | inhibition [2]: inactive
Structure (SMILES): O=C(COc1ccc(-c2nc3ccccc3c(=O)[nH]2)cc1)Nc1cccc(Cl)c1
Activity (T47D [3]): 77% | Activity (T47D [4]): 68.1% | Activity (T47D [5]): 5.3% | Activity (Calu-1): 88%
